Consider one compound from ChEMBL document CHEMBL5661979, “Pharmacological inhibition of BMK1 suppresses tumor growth through promyelocytic leukemia protein” (Cancer Cell, 2010).

Usually inhibition stands for the relative decrease from the control value, in per cent. The IC50 is the concentration needed to halve the response being measured. Low readings indicate greater potency in that assay, high ones weaker potency in that assay.

Format in all cases: subcellular
Experiment [1] deals with Phosphatidylinositol 4-kinase beta (Homo sapiens, UniProt Q9UBF8). As to the kind of experiment: Inhibition of PIK4CB in human HeLa cells lysate at 50 uM pre incubated for 15 mins followed by ATP acyl phosphate probe addition and measured after 10 mins by LC-MS/MS analysis relative to control. The conditions noted are these: time 25.0 min.
Experiment [2] addresses T1, Interleukin-1 receptor-associated kinase 4 (Homo sapiens) (UniProt Q9NWZ3).
T1 sequence (whole entry): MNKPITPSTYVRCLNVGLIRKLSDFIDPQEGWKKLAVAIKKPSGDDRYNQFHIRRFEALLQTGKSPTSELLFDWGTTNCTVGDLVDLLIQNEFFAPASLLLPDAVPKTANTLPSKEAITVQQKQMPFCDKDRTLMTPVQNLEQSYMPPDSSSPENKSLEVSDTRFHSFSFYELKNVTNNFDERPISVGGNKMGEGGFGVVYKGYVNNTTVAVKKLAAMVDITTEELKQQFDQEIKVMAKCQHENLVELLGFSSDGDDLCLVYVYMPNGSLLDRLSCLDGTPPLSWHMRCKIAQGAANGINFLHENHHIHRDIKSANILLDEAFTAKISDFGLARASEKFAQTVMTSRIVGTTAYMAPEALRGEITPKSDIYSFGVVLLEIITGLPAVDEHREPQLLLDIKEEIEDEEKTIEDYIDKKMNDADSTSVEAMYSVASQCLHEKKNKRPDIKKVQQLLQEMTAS
As to the kind of experiment: Inhibition of IRAK4 in human HeLa cells lysate at 50 uM pre incubated for 15 mins followed by ADP acyl phosphate probe addition and measured after 10 mins by LC-MS/MS analysis relative to control. Conditions: time 25.0 min.

For experiment [3], the target named is Interferon-induced, double-stranded RNA-activated protein kinase (Homo sapiens, UniProt P19525). Kind of experiment: Inhibition of PKR in human HeLa cells lysate at 2 uM pre incubated for 15 mins followed by ADP acyl phosphate probe addition and measured after 10 mins by LC-MS/MS analysis relative to control. Conditions: time 25.0 min.
The target of experiment [4] is Ribosomal protein S6 kinase alpha-1 (Homo sapiens, UniProt Q15418). As to the kind of experiment: Inhibition of RSK1 domain 2 in human HeLa cells lysate pre incubated for 15 mins followed by ATP acyl phosphate probe addition and measured after 10 mins by LC-MS/MS analysis.
The target of experiment [5] is Phosphatidylinositol 4-kinase alpha (Homo sapiens, UniProt P42356). As to the kind of experiment: Inhibition of PIK4CA in human HeLa cells lysate pre incubated for 15 mins followed by ATP acyl phosphate probe addition and measured after 10 mins by LC-MS/MS analysis.
The target of a further experiment is eIF-2-alpha kinase GCN2 (Homo sapiens, UniProt Q9P2K8). As to the kind of experiment: Inhibition of GCN2 in human HeLa cells lysate pre incubated for 15 mins followed by ATP acyl phosphate probe addition and measured after 10 mins by LC-MS/MS analysis.
For experiment [6], the target named is 3-phosphoinositide-dependent protein kinase 1 (Homo sapiens, UniProt O15530). As to the kind of experiment: Inhibition of PDK1 in human HeLa cells lysate pre incubated for 15 mins followed by ADP acyl phosphate probe addition and measured after 10 mins by LC-MS/MS analysis.
Experiment [7] has as its target Ribosomal protein S6 kinase alpha-3 (Homo sapiens, UniProt P51812). As to the kind of experiment: Inhibition of RSK2 domain 1 active form in human HeLa cells lysate at 50 uM pre incubated for 15 mins followed by ATP acyl phosphate probe addition and measured after 10 mins by LC-MS/MS analysis relative to control. Conditions: time 25.0 min.
Experiment [8] addresses Serine/threonine-protein kinase 24 (Homo sapiens, UniProt Q9Y6E0). As to the kind of experiment: Inhibition of MST3 in human HeLa cells lysate pre incubated for 15 mins followed by ATP acyl phosphate probe addition and measured after 10 mins by LC-MS/MS analysis.
Experiment [9] has as its target Ribosomal protein S6 kinase beta-1 (Homo sapiens, UniProt P23443). As to the kind of experiment: Inhibition of P70S6K in human HeLa cells lysate at 50 uM pre incubated for 15 mins followed by ATP acyl phosphate probe addition and measured after 10 mins by LC-MS/MS analysis relative to control. The conditions noted are these: time 25.0 min.
Experiment [10] addresses Serine/threonine-protein kinase tousled-like 2 (Homo sapiens, UniProt Q86UE8). Kind of experiment: Inhibition of TLK2 in human HeLa cells lysate pre incubated for 15 mins followed by ADP acyl phosphate probe addition and measured after 10 mins by LC-MS/MS analysis.
The target of experiment [11] is Cyclin-dependent kinase 7 (Homo sapiens, UniProt P50613). As to the kind of experiment: Inhibition of CDK7 in human HeLa cells lysate at 50 uM pre incubated for 15 mins followed by ATP acyl phosphate probe addition and measured after 10 mins by LC-MS/MS analysis relative to control. Conditions: time 25.0 min. The method in brief:
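KiNativ profiling in HeLa lysate (5 mg/mL total protein). Lysate incubated 15 min with inhibitor at 50, 10, 2, 0.8 or 0 μM. ATP or ADP acylphosphate probe then added (5 μM final) and reacted 10 min. Reaction stopped with urea and analysed by targeted MS, using up to four fragment ions per kinase peptide-probe conjugate. % inhibition taken against untreated lysate. Run in duplicate.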

For experiment [12], the target named is T2, Mitogen-activated protein kinase kinase kinase kinase 2 (Homo sapiens) (UniProt Q12851).
T2 sequence (whole entry): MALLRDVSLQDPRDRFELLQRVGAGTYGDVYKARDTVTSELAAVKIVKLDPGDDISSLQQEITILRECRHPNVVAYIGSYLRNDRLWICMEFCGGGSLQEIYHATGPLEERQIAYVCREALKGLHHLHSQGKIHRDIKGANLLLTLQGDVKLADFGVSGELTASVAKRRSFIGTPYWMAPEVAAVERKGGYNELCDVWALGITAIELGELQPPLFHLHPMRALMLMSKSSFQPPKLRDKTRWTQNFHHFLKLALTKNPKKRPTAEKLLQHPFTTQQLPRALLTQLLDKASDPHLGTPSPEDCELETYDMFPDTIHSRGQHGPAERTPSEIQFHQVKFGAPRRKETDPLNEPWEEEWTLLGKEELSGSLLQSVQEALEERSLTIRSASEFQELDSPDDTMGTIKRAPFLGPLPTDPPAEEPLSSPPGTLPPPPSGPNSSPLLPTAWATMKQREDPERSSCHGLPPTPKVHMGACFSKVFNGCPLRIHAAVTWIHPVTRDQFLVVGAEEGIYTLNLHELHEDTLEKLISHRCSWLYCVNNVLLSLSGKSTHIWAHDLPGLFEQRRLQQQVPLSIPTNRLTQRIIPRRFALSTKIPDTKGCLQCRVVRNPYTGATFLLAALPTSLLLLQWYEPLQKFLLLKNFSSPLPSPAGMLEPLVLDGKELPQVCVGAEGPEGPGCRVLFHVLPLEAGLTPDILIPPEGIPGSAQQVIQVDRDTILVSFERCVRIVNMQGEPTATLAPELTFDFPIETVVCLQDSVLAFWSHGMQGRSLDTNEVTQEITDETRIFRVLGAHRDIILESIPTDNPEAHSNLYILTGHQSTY
As to the kind of experiment: Inhibition of GCK in human HeLa cells lysate at 2 uM pre incubated for 15 mins followed by ADP acyl phosphate probe addition and measured after 10 mins by LC-MS/MS analysis relative to control. Conditions: time 25.0 min.

For experiment [13], the target named is Mitogen-activated protein kinase kinase kinase 11 (Homo sapiens, UniProt Q16584). Kind of experiment: Inhibition of MLK3 in human HeLa cells lysate pre incubated for 15 mins followed by ATP acyl phosphate probe addition and measured after 10 mins by LC-MS/MS analysis.

Ribosomal protein S6 kinase beta-1, sequence (P23443 whole entry, looked up): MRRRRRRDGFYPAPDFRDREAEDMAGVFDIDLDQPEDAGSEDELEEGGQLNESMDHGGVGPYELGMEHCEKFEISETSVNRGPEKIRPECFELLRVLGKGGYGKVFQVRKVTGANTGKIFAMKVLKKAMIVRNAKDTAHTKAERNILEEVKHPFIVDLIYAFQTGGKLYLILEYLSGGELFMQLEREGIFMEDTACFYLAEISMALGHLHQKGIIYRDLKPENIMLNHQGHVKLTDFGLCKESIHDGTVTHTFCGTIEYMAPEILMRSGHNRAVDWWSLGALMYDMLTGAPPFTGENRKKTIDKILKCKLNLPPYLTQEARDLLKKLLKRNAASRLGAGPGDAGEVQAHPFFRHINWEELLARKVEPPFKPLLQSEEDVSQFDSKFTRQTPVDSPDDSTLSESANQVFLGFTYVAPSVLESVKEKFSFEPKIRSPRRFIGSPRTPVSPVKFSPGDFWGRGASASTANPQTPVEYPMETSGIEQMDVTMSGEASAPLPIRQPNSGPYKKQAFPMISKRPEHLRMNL
eIF-2-alpha kinase GCN2, sequence (Q9P2K8 whole entry): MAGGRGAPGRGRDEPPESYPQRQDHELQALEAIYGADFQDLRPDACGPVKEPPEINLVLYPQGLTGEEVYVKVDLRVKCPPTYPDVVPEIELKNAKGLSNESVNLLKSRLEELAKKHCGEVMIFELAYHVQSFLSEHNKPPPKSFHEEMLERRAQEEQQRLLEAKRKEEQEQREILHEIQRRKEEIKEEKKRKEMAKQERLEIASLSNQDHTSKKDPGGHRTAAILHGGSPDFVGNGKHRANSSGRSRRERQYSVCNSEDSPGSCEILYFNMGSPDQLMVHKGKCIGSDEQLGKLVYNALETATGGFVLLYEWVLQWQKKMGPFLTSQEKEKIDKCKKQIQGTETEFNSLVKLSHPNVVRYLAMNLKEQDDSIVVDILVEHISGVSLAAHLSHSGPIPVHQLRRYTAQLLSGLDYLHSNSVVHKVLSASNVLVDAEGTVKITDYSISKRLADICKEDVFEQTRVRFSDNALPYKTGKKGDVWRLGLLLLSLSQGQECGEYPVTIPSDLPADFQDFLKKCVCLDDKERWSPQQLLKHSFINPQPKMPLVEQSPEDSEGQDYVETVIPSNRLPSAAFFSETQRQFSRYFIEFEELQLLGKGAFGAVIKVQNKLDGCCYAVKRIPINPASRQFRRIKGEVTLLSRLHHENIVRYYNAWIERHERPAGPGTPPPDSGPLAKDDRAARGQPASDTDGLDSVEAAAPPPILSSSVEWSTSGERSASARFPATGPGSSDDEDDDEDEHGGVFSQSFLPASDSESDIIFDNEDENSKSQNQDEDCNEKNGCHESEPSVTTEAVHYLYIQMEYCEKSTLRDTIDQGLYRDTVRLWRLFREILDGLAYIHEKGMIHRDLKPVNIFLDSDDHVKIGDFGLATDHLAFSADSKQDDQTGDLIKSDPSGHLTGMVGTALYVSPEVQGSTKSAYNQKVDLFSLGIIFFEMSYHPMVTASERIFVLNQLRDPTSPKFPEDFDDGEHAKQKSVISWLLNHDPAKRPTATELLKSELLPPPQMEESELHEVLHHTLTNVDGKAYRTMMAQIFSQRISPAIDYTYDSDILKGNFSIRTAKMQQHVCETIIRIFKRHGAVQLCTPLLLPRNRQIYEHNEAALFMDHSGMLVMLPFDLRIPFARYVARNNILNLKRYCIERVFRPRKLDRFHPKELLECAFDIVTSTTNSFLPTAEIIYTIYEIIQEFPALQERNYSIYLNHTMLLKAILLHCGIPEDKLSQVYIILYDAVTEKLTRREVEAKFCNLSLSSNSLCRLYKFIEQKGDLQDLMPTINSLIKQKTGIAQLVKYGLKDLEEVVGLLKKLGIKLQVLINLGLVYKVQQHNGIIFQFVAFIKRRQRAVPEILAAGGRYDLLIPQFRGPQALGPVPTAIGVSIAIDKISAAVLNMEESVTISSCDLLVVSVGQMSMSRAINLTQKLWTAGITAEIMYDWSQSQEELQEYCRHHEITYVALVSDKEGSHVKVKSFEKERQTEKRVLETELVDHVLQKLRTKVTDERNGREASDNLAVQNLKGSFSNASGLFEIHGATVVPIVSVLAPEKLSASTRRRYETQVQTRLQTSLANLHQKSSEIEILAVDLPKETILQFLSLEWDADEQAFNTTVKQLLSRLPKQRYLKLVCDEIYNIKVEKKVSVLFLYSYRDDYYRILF
Phosphatidylinositol 4-kinase beta, sequence (Q9UBF8 2-816 limits assumed): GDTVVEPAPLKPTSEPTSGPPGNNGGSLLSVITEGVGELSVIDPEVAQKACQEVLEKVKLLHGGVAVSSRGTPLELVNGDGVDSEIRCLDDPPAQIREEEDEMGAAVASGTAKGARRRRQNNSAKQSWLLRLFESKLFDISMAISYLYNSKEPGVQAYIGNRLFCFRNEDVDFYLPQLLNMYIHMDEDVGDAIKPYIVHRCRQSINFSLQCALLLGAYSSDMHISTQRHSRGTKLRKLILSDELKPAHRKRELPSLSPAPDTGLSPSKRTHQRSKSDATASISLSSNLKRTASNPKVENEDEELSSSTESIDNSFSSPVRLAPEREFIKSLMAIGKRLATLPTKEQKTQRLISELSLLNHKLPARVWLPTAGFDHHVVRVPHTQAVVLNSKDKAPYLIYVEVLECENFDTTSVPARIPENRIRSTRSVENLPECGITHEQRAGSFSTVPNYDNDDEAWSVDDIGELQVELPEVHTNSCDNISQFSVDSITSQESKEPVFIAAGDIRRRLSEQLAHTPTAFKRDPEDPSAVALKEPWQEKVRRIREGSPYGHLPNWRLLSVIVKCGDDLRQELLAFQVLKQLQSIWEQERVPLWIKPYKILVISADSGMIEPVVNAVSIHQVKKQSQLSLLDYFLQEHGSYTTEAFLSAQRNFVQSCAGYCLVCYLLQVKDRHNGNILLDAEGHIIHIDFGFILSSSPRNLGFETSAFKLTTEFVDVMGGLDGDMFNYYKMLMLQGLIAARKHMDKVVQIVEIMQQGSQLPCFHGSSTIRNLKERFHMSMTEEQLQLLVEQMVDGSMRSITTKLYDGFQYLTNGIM
Phosphatidylinositol 4-kinase alpha, sequence (P42356 whole entry): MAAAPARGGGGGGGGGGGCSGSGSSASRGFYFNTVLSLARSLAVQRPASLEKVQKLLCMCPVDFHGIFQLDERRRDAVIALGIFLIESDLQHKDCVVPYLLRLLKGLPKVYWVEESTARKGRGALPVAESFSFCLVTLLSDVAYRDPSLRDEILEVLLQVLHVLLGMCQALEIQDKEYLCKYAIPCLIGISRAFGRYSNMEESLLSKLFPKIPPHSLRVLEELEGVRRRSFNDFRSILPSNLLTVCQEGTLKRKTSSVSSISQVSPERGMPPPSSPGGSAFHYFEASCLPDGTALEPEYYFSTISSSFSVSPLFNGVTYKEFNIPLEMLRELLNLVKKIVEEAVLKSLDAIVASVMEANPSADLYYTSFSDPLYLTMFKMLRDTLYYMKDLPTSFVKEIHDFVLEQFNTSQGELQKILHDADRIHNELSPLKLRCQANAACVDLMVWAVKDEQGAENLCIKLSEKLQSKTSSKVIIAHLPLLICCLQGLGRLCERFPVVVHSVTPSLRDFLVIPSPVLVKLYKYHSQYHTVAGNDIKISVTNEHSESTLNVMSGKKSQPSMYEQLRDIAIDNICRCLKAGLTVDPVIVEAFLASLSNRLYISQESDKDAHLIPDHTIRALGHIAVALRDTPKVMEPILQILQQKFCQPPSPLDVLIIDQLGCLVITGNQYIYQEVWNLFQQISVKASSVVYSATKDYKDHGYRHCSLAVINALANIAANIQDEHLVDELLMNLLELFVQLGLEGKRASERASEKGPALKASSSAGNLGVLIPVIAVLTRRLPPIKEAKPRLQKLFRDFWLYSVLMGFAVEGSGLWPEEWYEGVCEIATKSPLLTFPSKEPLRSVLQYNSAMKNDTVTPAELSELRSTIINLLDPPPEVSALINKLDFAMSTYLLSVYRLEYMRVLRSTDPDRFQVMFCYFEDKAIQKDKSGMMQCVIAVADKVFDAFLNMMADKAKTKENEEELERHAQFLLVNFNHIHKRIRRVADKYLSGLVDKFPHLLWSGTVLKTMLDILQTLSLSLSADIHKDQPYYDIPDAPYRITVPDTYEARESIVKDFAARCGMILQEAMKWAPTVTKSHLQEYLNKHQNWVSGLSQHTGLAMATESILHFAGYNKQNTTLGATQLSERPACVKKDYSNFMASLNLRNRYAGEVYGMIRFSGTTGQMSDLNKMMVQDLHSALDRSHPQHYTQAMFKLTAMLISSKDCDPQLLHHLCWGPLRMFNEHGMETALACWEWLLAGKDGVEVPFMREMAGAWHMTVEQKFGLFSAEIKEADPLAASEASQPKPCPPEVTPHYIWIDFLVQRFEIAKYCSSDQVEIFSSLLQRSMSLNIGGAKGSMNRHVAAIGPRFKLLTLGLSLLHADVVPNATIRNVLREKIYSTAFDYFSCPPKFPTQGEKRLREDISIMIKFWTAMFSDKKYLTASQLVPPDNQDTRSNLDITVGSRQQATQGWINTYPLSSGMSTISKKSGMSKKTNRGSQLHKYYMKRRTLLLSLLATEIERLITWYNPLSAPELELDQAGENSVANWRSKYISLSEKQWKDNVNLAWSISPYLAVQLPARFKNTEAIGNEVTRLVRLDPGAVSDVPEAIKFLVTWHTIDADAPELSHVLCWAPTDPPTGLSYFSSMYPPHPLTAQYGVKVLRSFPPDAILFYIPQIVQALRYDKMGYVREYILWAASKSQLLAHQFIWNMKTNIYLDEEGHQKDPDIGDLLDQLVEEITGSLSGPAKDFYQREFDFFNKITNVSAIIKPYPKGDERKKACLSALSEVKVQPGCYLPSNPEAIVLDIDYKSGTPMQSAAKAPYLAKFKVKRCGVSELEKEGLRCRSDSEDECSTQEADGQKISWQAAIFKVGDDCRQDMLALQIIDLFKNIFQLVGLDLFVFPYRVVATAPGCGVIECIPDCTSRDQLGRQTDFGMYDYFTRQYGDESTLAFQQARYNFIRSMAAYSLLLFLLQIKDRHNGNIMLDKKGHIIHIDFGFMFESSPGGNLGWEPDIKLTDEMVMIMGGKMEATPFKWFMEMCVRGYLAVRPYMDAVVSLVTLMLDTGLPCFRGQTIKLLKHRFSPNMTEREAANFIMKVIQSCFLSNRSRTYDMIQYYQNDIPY

With `CCOc1cc(N2CCC(O)CC2)ccc1Nc1ncc2c(n1)N(C)c1ccccc1C(=O)N2C`, the inhibition was 52.2% in [1]; -0.4% in experiment [2]; 8.4% in experiment [3]; 11.5% in [7]; -3.8% in experiment [9]; -0.5% in experiment [11]. Moreover, in [12], the inhibition worked out at 22.6%. The IC50 was 26 µM in experiment [4]; 36 µM in [5]; more than 50 µM on eIF-2-alpha kinase GCN2; more than 50 µM in experiment [6]; more than 50 µM in experiment [8]; more than 50 µM in [10]. In experiment [13], this compound came in with an IC50 of more than 50 µM.
